In ChEMBL document CHEMBL4354876, “A Selective Modulator of Peroxisome Proliferator-Activated Receptor γ with an Unprecedented Binding Mode” (J Med Chem, 2020):
The source made the active and inactive calls. The calls are words filed in the database; no cut-off is given here.

Legend:
[1] = target: T1, Peroxisome proliferator-activated receptor alpha (Homo sapiens, UniProt Q07869); experiment: Partial agonist activity at Gal4-fused PPARalpha LBD (unknown origin) expressed in HEK293T cells after 14 to 16 hrs by dual-Glo luciferase assay; type: cell-based
T1 sequence (Q07869 whole entry): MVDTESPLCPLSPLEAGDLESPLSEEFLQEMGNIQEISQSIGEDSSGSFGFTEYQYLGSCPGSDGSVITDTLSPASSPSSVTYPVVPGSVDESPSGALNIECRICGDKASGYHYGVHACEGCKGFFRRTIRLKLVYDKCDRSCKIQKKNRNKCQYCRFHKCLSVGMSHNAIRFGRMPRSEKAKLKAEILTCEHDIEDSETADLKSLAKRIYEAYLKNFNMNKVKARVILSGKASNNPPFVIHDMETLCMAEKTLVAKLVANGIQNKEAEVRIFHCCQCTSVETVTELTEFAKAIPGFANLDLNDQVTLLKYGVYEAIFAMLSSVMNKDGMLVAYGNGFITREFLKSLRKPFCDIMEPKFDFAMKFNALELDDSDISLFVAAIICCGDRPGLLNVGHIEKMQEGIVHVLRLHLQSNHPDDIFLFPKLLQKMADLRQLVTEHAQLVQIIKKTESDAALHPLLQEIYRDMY
Procedure, shortened: (§1)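 Gal4 hybrid reporter assay in transiently transfected HEK293T cells. Constructs fuse the yeast Gal4 DNA-binding domain to the human receptor LBD. Firefly luciferase is the reporter. Constitutive renilla luciferase monitors transfection efficiency and toxicity. EC50 and maximal relative activation are reported as mean±S.E.M., n≥3.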

[2] = target: T2, Peroxisome proliferator-activated receptor alpha (Homo sapiens) (UniProt Q07869); experiment: Partial agonist activity at Gal4-fused PPARalpha LBD (unknown origin) expressed in HEK293T cells after 14 to 16 hrs by dual-Glo luciferase assay relative to GW7647; type: cell-based; procedure, shortened: as §1
T2 sequence (whole entry): T1 sequence (Q07869 whole entry)

[3] = target: T3, Peroxisome proliferator-activated receptor gamma (Homo sapiens, UniProt P37231); experiment: Partial agonist activity at Gal4-fused PPARgamma LBD (unknown origin) expressed in HEK293T cells after 14 to 16 hrs by dual-Glo luciferase assay; type: cell-based; procedure, shortened: as §1
T3 sequence (P37231 whole entry): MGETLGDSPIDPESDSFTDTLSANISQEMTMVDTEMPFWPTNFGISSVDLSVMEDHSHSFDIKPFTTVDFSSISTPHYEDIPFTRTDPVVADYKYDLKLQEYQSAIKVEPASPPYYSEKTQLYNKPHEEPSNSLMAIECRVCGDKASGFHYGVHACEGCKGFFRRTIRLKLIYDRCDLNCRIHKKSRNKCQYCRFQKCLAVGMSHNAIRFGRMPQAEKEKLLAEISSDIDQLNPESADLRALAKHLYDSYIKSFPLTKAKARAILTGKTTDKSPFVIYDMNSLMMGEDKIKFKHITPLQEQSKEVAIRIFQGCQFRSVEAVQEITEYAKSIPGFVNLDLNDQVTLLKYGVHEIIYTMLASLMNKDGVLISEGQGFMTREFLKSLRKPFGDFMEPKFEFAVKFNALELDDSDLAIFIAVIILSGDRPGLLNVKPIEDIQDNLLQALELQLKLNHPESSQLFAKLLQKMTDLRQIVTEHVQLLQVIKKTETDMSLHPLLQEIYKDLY

[4] = target: T4, Peroxisome proliferator-activated receptor gamma (Homo sapiens) (UniProt P37231); experiment: Partial agonist activity at Gal4-fused PPARgamma LBD (unknown origin) expressed in HEK293T cells after 14 to 16 hrs by dual-Glo luciferase assay relative to pioglitazone; type: cell-based; procedure, shortened: as §1
T4 sequence (whole entry): T3 sequence (P37231 whole entry)

[5] = target: T5, Peroxisome proliferator-activated receptor delta (Homo sapiens) (UniProt Q03181); experiment: Partial agonist activity at Gal4-fused PPARdelta LBD (unknown origin) expressed in HEK293T cells at 10 uM after 14 to 16 hrs by dual-Glo luciferase assay; type: cell-based
T5 sequence (whole entry): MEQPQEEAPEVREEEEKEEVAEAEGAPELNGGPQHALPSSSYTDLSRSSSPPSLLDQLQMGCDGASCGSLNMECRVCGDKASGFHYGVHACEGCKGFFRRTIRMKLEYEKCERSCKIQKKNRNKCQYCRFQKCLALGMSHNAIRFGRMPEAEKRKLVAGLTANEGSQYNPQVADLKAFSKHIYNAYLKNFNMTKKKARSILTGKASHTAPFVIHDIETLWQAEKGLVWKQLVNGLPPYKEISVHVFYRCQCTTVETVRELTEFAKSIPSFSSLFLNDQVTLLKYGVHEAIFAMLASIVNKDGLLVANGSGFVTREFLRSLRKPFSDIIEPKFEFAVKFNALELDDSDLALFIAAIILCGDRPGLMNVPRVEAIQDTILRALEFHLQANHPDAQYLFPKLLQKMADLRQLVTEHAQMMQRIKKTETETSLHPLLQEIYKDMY

[6] = target: T6, Peroxisome proliferator-activated receptor delta (Homo sapiens, UniProt Q03181); experiment: Partial agonist activity at Gal4-fused PPARdelta LBD (unknown origin) expressed in HEK293T cells after 14 to 16 hrs by dual-Glo luciferase assay; type: cell-based; procedure, shortened: as §1
T6 sequence (Q03181 whole entry): T5 sequence (whole entry)

[7] = target: T5, Peroxisome proliferator-activated receptor delta (Homo sapiens); experiment: Partial agonist activity at Gal4-fused PPARdelta LBD (unknown origin) expressed in HEK293T cells after 14 to 16 hrs by dual-Glo luciferase assay relative to L165041; type: cell-based; procedure, shortened: as §1
[8] = target: T4, Peroxisome proliferator-activated receptor gamma (Homo sapiens); experiment: Partial agonist activity at recombinant N-terminal GFP-fused PPARgamma LBD (unknown origin) assessed as increase in biotinylated-CBP peptide recruitment measured after 2 hrs by HTRF assay
Procedure, shortened: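 Cell-free HTRF assay of CBP coactivator recruitment to recombinant PPARγ protein.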

[9] = target: T7, RXR alpha/PPAR gamma (Homo sapiens) (UniProt P37231+P19793); experiment: Partial agonist activity at 1:1 Gal4-fused PPARgamma LBD/Gal4-fused RXRalpha (unknown origin) expressed in HEK293T cells after 14 to 16 hrs by dual-Glo luciferase assay; type: cell-based
Procedure, shortened: (§2)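 Gal4-PPARγ hybrid reporter assay in HEK293T cells with Gal4-RXRα co-transfected. Firefly luciferase is the read-out, with constitutive renilla as the transfection and viability control. Efficacy is expressed relative to pioglitazone (1 µM). Activity data are normalized to counter variations in receptor protein amount.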

[10] = target: T7, RXR alpha/PPAR gamma (Homo sapiens); experiment: Partial agonist activity at 1:2 Gal4-fused PPARgamma LBD/Gal4-fused RXRalpha (unknown origin) expressed in HEK293T cells at 0.1 to 1 uM after 14 to 16 hrs by dual-Glo luciferase assay; type: cell-based; procedure, shortened: as §2
[11] = Effect on recombinant PPARgamma LBD/N-terminal GFP-fused RXRalpha mutant LBD (unknown origin) protein-protein dimerization at 10 uM measured after 2 hrs by HTRF assay; conditions: human
Procedure, shortened: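 Cell-free HTRF assay of PPARγ–RXRα dimerization on recombinant proteins.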

[12] = test system: PPARgamma/RXR (Homo sapiens); experiment: Partial agonist activity at PPARgamma/RXR (unknown origin) expressed in HEK293T cells at 0.1 to 1 uM after 14 to 16 hrs by PPRE1 reporter gene based dual-Glo luciferase assay; conditions: HEK-293T

Structure (SMILES)	EC50 [1]	max activation [2]	EC50 [3]	max activation [4]	Activity [5]	EC50 [6]	max activation [7]	Activity [8]	Activity [9]	Activity [10]	Activity [11]	EC50 [12]
CCCCCC[C@@H](Sc1nc2ccc(NS(=O)(=O)c3ccc(Cl)cc3Cl)cc2s1)C(=O)O	0.43 µM	18%	0.0016 µM	101%	–	0.81 µM	26%	Active	Active	Active	Not Active	0.16 µM
CCCCCCC(Sc1nc2ccc(NCc3ccc4ccccc4c3)cc2s1)C(=O)O (centres undefined)	4 µM	32%	3 µM	53%	–	4.3 µM	23%	–	–	–	–	–
CCCCCCC(Sc1nc2ccc(NCc3ccccc3)cc2s1)C(=O)O (centres undefined)	1 µM	28%	1.7 µM	47%	–	6.1 µM	19%	–	–	–	–	–
CCCCCCC(Sc1nc2ccc(NC(=O)c3ccccc3)cc2s1)C(=O)O (centres undefined)	0.77 µM	31%	4.9 µM	43%	–	7 µM	27%	–	–	–	–	–
CCCCCCC(Sc1nc2ccc(NS(=O)(=O)c3ccc(-c4ccccc4)cc3)cc2s1)C(=O)O (centres undefined)	5 µM	23%	0.26 µM	26%	inactive	–	–	–	–	–	–	–
CCCCCCC(Sc1nc2ccc(NS(=O)(=O)c3ccc(C(C)(C)C)cc3)cc2s1)C(=O)O (centres undefined)	0.9 µM	17%	0.7 µM	30%	inactive	–	–	–	–	–	–	–
CCCCCCC(Sc1nc2ccc(NCc3cccc(Cl)c3)cc2s1)C(=O)O (centres undefined)	1.9 µM	51%	1.5 µM	47%	inactive	–	–	–	–	–	–	–
CCCCCCC(Sc1nc2ccc(NCc3ccc(-c4ccccc4)cc3)cc2s1)C(=O)O (centres undefined)	0.4 µM	26%	0.77 µM	34%	–	> 10 µM	–	–	–	–	–	–
CCCCCCC(Sc1nc2ccc(NCc3ccc(Cl)c(Cl)c3)cc2s1)C(=O)O (centres undefined)	1.4 µM	26%	2.8 µM	73%	–	> 10 µM	–	–	–	–	–	–

More lines, in order of falling EC50 [1], values ahead:

EC50 [1]	max activation [2]	EC50 [3]	max activation [4]	Activity [5]	EC50 [6]	max activation [7]	Structure (SMILES)	Activity [8]	Activity [9]	Activity [10]	Activity [11]	EC50 [12]
4.4 µM	11%	3.7 µM	7.1%	inactive	–	–	CCCCC(Sc1nc2ccc(NC(=O)c3ccc(C(C)(C)C)cc3)cc2s1)C(=O)O (centres undefined)	–	–	–	–	–
4 µM	39%	3.7 µM	28%	inactive	–	–	CCCCCCC(Sc1nc2ccc(NCc3ccc(C(C)(C)C)cc3)cc2s1)C(=O)O (centres undefined)	–	–	–	–	–
3.8 µM	19%	2.9 µM	35%	–	9.2 µM	25%	CCCCCCC(Sc1nc2ccc(NCc3cc(Cl)cc(Cl)c3)cc2s1)C(=O)O (centres undefined)	–	–	–	–	–
3.1 µM	59%	1.8 µM	39%	–	> 10 µM	–	CCCCCCC(Sc1nc2ccc(NCc3ccc(C(F)(F)F)cc3)cc2s1)C(=O)O (centres undefined)	–	–	–	–	–
3.1 µM	12%	4.3 µM	19%	–	6.2 µM	22%	CCCCCCC(Sc1nc2ccc(NC(=O)c3ccc(C(C)(C)C)cc3)cc2s1)C(=O)O (centres undefined)	–	–	–	–	–
1.36 µM	37%	2.4 µM	50%	inactive	–	–	CCCCCCC(Sc1nc2ccc(NCc3ccc(Cl)cc3)cc2s1)C(=O)O (centres undefined)	–	–	–	–	–
0.7 µM	16%	0.05 µM	39%	–	5.3 µM	21%	CCCCCCC(Sc1nc2ccc(NS(=O)(=O)c3ccc(Cl)cc3)cc2s1)C(=O)O (centres undefined)	–	–	–	–	–
0.25 µM	28%	0.16 µM	75%	–	0.4 µM	13%	CCCCCC[C@H](Sc1nc2ccc(NS(=O)(=O)c3ccc(Cl)cc3Cl)cc2s1)C(=O)O	–	–	–	Not Active	–
